ChEMBL document CHEMBL4613275, “Sulfonimide and Amide Derivatives as Novel PPARα Antagonists: Synthesis, Antiproliferative Activity, and Docking Studies” (ACS Med Chem Lett, 2020)
Active and inactive are the calls of the source. The rule behind the calls is not given here.

Experiments:
A498 [1] = experiment: Antiproliferative activity against human A498 cells assessed as inhibition of cell growth at 75 uM incubated for 72 hrs by MTT assay relative to control; assay type: functional; conditions: A498, 72 h
Homo sapiens [2] = species: Homo sapiens; experiment: Antiproliferative activity against human PTJ64i cells assessed as inhibition of cell growth incubated for 72 hrs by MTT assay; assay type: functional
Method in brief: (§1)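 MTT viability assay after 72 h exposure to compound over 0–24 μM, 24 μM being the highest concentration. […] Data are means ± SD of duplicate experiments, five replicates each.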

[3] = biological target: T1, Peroxisome proliferator-activated receptor alpha (Homo sapiens, UniProt Q07869); experiment: Antagonist activity at GAL4-tagged human PPARalpha LBD expressed in human HepG2 cells assessed as inhibition of Wy14,643-induced receptor transactivation incubated for 20 to 22 hrs by luciferase reporter gene assay; assay type: cell-based
T1 sequence (Q07869 whole entry): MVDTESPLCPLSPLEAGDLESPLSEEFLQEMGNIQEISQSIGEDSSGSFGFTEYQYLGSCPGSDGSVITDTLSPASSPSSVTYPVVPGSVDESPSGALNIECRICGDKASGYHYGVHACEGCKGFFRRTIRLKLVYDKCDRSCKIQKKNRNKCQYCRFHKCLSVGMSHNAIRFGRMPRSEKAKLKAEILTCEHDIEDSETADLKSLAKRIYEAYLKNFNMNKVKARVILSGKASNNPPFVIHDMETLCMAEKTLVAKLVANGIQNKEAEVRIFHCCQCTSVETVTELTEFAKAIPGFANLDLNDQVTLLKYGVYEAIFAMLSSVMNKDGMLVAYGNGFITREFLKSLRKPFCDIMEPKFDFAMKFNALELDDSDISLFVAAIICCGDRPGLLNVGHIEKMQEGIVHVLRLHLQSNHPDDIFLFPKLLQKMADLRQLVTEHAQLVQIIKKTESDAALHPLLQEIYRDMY

A498 [4] = experiment: Antiproliferative activity against human A498 cells assessed as inhibition of cell growth incubated for 72 hrs by MTT assay; assay type: functional; method in brief: as §1
ASPC1 [5] = experiment: Antiproliferative activity against human AsPC1 cells assessed as inhibition of cell growth at 75 uM incubated for 72 hrs by MTT assay relative to control; assay type: functional; conditions: ASPC1, 72 h
[6] = Selectivity index, ratio of CC50 for human HFF1 cells to CC50 for human PTJ86i cells; assay type: toxicity; conditions: HFF1 cells and PTJ86i cells
[7] = Selectivity index, ratio of CC50 for human HFF1 cells to CC50 for human PTJ64i cells; assay type: toxicity; conditions: HFF1 cells and PTJ64i cells
SW480 [8] = experiment: Antiproliferative activity against human SW480 cells assessed as inhibition of cell growth at 75 uM incubated for 72 hrs by MTT assay relative to control; assay type: functional; conditions: SW480, 72 h
SW480 [9] = experiment: Antiproliferative activity against human SW480 cells assessed as inhibition of cell growth incubated for 72 hrs by MTT assay; assay type: functional; method in brief: as §1
Capan-2 [10] = experiment: Antiproliferative activity against human Capan2 cells assessed as inhibition of cell growth incubated for 72 hrs by MTT assay; assay type: functional; method in brief: as §1
HT-29 [11] = experiment: Antiproliferative activity against human HT-29 cells assessed as inhibition of cell growth at 75 uM incubated for 72 hrs by MTT assay relative to control; assay type: functional; conditions: HT-29, 72 h
HT-29 [12] = experiment: Antiproliferative activity against human HT-29 cells assessed as inhibition of cell growth incubated for 72 hrs by MTT assay; assay type: functional; method in brief: as §1
Capan-2 [13] = experiment: Antiproliferative activity against human Capan2 cells assessed as inhibition of cell growth at 75 uM incubated for 72 hrs by MTT assay relative to control; assay type: functional; conditions: Capan-2, 72 h
HFF-1 = experiment: Cytotoxicity against human HFF1 cells assessed as reduction in cell viability incubated for 72 hrs by MTT assay; assay type: cell-based; conditions: hff-1, 72 h; method in brief: as §1
BXPC-3 [14] = experiment: Antiproliferative activity against human BxPC3 cells assessed as inhibition of cell growth incubated for 72 hrs by MTT assay; assay type: functional; method in brief: as §1
Homo sapiens [15] = species: Homo sapiens; experiment: Antiproliferative activity against human PTJ86i cells assessed as inhibition of cell growth incubated for 72 hrs by MTT assay; assay type: functional; method in brief: as §1
[16] = biological target: T2, Peroxisome proliferator-activated receptor gamma (Homo sapiens) (UniProt P37231); experiment: Effect on GAL4-tagged human PPARgamma LBD expressed in human HepG2 cells incubated for 20 to 22 hrs by luciferase reporter gene assay; assay type: cell-based
T2 sequence (whole entry): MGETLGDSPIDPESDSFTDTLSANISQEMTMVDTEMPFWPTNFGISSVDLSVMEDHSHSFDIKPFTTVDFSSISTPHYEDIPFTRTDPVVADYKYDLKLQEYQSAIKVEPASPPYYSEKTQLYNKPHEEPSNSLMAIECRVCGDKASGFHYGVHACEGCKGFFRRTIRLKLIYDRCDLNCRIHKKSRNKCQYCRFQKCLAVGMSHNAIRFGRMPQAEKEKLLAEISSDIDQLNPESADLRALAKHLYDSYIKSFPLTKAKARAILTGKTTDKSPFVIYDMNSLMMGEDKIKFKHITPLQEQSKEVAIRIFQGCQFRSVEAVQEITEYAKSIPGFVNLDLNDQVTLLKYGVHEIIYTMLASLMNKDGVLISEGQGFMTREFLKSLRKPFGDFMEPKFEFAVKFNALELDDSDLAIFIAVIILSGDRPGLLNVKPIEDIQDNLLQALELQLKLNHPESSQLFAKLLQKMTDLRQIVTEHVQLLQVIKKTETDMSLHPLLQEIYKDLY

[17] = (§2) Antiproliferative activity against human PTJ86i cells assessed as inhibition of cell growth at 75 uM incubated for 72 hrs by MTT assay relative to control; assay type: functional
BXPC-3 [18] = experiment: Antiproliferative activity against human BxPC3 cells assessed as inhibition of cell growth at 75 uM incubated for 72 hrs by MTT assay relative to control; assay type: functional; conditions: BXPC-3, 72 h
ASPC1 [19] = experiment: Antiproliferative activity against human AsPC1 cells assessed as inhibition of cell growth incubated for 72 hrs by MTT assay; assay type: functional; method in brief: as §1
HepG2 = experiment: Cytotoxicity against human HepG2 cells at >5 uM; assay type: cell-based
[20] = biological target: T2, Peroxisome proliferator-activated receptor gamma (Homo sapiens); experiment: Agonist activity at GAL4-tagged human PPARgamma LBD expressed in human HepG2 cells incubated for 20 to 22 hrs by luciferase reporter gene assay; assay type: cell-based
Homo sapiens [21] = species: Homo sapiens; experiment: Antiproliferative activity against human PTJ64i cells assessed as inhibition of cell growth at 75 uM incubated for 72 hrs by MTT assay relative to control; assay type: functional
Homo sapiens [22] = species: Homo sapiens; experiment: as §2; assay type: functional

CC(C)(Oc1ccc(CCOc2ccc(/N=N/c3ccccc3)cc2)cc1)C(=O)NS(=O)(=O)c1ccc([N+](=O)[O-])cc1
inhibition at 75 µM (A498 [1]): 51 to 71%
inhibition (Homo sapiens [2]): Dose-dependent effect
IC50 [3]: 1.1 µM
inhibition (A498 [4]): Dose-dependent effect
CC50 (A498 [4]; A498, 72 h): > 24 µM
inhibition at 75 µM (ASPC1 [5]): 41 to 92%
selectivity ratio [6]: > 8.63
selectivity ratio [7]: > 8.3
inhibition at 75 µM (SW480 [8]): 52 to 98%
inhibition (SW480 [9]): Dose-dependent effect
CC50 (SW480 [9]; SW480, 72 h): > 24 µM
inhibition (Capan-2 [10]): Dose-dependent effect
CC50 (Capan-2 [10]; Capan-2, 72 h): > 24 µM
inhibition at 75 µM (HT-29 [11]): 52 to 98%
inhibition (HT-29 [12]): Dose-dependent effect
CC50 (HT-29 [12]; HT-29, 72 h): > 24 µM
inhibition at 75 µM (Capan-2 [13]): 41 to 92%
CC50 (HFF-1): > 24 µM
inhibition (BXPC-3 [14]): Dose-dependent effect
CC50 (BXPC-3 [14]; BXPC-3, 72 h): 17 µM
inhibition (Homo sapiens [15]): Dose-dependent effect
Activity [16]: inactive
inhibition at 75 µM [17]: 84 to 98%
inhibition at 75 µM (BXPC-3 [18]): 41 to 92%
inhibition (ASPC1 [19]): Dose-dependent effect
CC50 (ASPC1 [19]; ASPC1, 72 h): > 24 µM

CC(C)(Oc1ccc(CCOc2ccc(/N=N/c3ccccc3)cc2)cc1)C(=O)NS(=O)(=O)c1ccc(NC(=O)Cc2ccccc2)cc1
IC50 [3]: 3.2 µM
Activity [16]: inactive

CC(C)(Oc1ccc(CCOc2ccc(/N=N/c3ccccc3)cc2)cc1)C(=O)NS(C)(=O)=O
Activity (HepG2): Toxic
Activity [20]: inactive

Cc1cccc(Nc2cc(Cl)nc(SCC(=O)O)n2)c1C
inhibition (Homo sapiens [21]): inactive
inhibition (Homo sapiens [22]): inactive

CC(C)(Oc1ccc(CCOc2ccc(NC(=O)c3ccccc3)cc2)cc1)C(=O)Nc1ccccc1
IC50 [3]: 12.3 µM
Activity [16]: inactive

CC(C)(Oc1ccc(CCOc2ccc(NC(=O)Nc3ccccc3)cc2)cc1)C(=O)Nc1ccccc1
IC50 [3]: 6.1 µM
Activity [16]: inactive

CC(C)(Oc1ccc(CCOc2ccc(NC(=O)Nc3ccccc3)cc2)cc1)C(N)=O
IC50 [3]: 3.32 µM
Activity [16]: inactive

CC(C)(CCCOc1ccc(/C=C/c2ccccc2)cc1)C(=O)NS(=O)(=O)c1ccccc1
Activity (HepG2): Toxic
Activity [20]: inactive

CC(C)(Oc1ccc(CCOc2ccc(NC(=O)Nc3ccccc3)cc2)cc1)C(=O)NS(=O)(=O)c1ccccc1
IC50 [3]: 1.52 µM
Activity [16]: inactive
